Source: article PMC6943944 (Journal of medicinal chemistry, 2019)
Values after ≈ are worked out from the molar mass of the structure shown.

Assays:
[1] = Biodistribution of 67Ga complexes in naive mice; type: in vivo; settings: naive female CBJ mice (n = 3), intravenous, 0.8–1.2 MBq, 1 h p.i.
Outline: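 Naive female CBJ mice (8–10 weeks) received 0.8–1.2 MBq of 67Ga complex via tail-vein catheter. The complex was formed from 67GaCl3 (derived from 67Ga-citrate) and ligand in HEPES at pH 7.4, with labelling checked by radio-HPLC. A 67Ga-citrate group was also dosed. At 1 h p.i. mice were killed, organs harvested and gamma-counted (% ID/g), and urine metabolites analysed by radio-HPLC.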

E. coli AN193 = experiment: MIC assay in E. coli AN193; type: cell-based, Escherichia coli; settings: E. coli AN193 carrying a mutation of the FhuA gene; compared with wt E. coli K12
S. aureus RN4220 = experiment: Growth inhibition; type: cell-based, Staphylococcus aureus; settings: for MIC90: Staphylococcus aureus, RN4220, 18 h, read-out: MIC90 S. aureus RN4220
P. aeruginosa PA01 = experiment: Growth inhibition; type: cell-based, Pseudomonas aeruginosa; settings: for MIC90: Pseudomonas aeruginosa, PA01, 18 h, read-out: MIC90 P. aeruginosa PA01
Outline: (§1)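 Broth microdilution in cation-adjusted Mueller–Hinton II broth made iron-deficient with 2,2′-bipyridine. Test compound stock was 0.3 mM in sterile water, with concentration verified by ICP-OES/UV–vis. Serial dilutions gave a final range of 0.3 × 10−4 to 1.56 × 10−12 M, with diluted inoculum added. Ciprofloxacin served as comparator. Incubation was 18 h at 37 °C with absorbance read. MIC was the lowest concentration giving ≥90% growth inhibition relative to negative-control wells.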

E. coli K12 [2] = experiment: MIC assay in E. coli K12 in iron-deficient; type: cell-based; settings: Escherichia coli, K12, 18 h, read-out: MIC90 (+DP)
K. pneumoniae CRE-11 = experiment: Growth inhibition; type: cell-based, Klebsiella pneumoniae; settings: for MIC90: Klebsiella pneumoniae, CRE11, 18 h, read-out: MIC90 K. pneumoniae CRE-11
Outline: as §1

E. coli K12 [3] = experiment: Challenge MIC assay in E. coli with 100-fold excess Fe-siderophore; type: cell-based, Escherichia coli; settings: for MIC90: Escherichia coli, K12, 18 h, read-out: MIC90 (+DP, +100× Fe siderophore)
[4] = cited from earlier work

Molecule | growth inhibitory activity in E. coli AN193 (in words) (E. coli AN193) | MIC90 (S. aureus RN4220) | MIC90 (P. aeruginosa PA01) | MIC90 (E. coli K12 [2]) | MIC90 (K. pneumoniae CRE-11) | MIC90 (E. coli K12 [3]) | other results
O=C([O-])CC(O)(CC(=O)[O-])C(=O)[O-].[67Ga+3] [^67Ga-citrate] |  |  |  |  |  |  | clearance route from biodistribution (in words) [1]: predominantly renal clearance
CC(=O)N(O)CCCCCNC(=O)CCC(=O)N(O)CCCCCNC(=O)CCC(=O)N(O)CCCCCNC(=O)CCC(=O)N1CCN(c2cc3c(cc2F)c(=O)c(C(=O)O)cn3C2CC2)CC1 [apo D1, 7-{4-[4-(5-{N-4-[5-(N-4-{5-[N-Acetyl-(hydroxyamino)]pentylamino}−4-oxobutyry(hydroxyamino))pentyl-amino]-4-oxobutyryl(hydroxyamino)}pentylamino)-4-oxobutyryl]-1-piperazinyl}−1-cyclopropyl-6-fluoro-4-oxo-1H-quinoline-3-carboxylic Acid] | retain comparable MIC values |  |  |  |  |  | 
CC(=O)N(O)CCCC(N)C(=O)NC(CCCN(O)C(C)=O)C(=O)NC(CCCN(O)C(C)=O)C(=O)NCCC(=O)N1CCN(c2cc3c(cc2F)c(=O)c(C(=O)O)cn3C2CC2)CC1 (centres unmarked) [apo D2, 7-[4-(3-{5-[N-Acetyl(hydroxyamino)]-2-{5-[N-acetyl(hydroxyamino)]-2-{5-[N-acetyl(hydroxyamino)]-2-aminovalerylamino}-valerylamino}valerylamino}propionyl)-1-piperazinyl]-1-cyclopropyl-6-fluoro-4-oxo-1H-quinoline-3-carboxylic Acid] | completely muted | 15 µM (≈ 13.8 µg/mL) | 7.5 µM (≈ 6.89 µg/mL) | 0.23 µM (≈ 0.211 µg/mL) | > 100 µM | > 100 µM | 
O=C(O)c1cn(C2CC2)c2cc(N3CCNCC3)c(F)cc2c1=O [ciprofloxacin] |  | 1.9 µM (≈ 0.63 µg/mL) | 0.94 µM (≈ 0.311 µg/mL) | 0.2 µM (≈ 0.0663 µg/mL) | 3.12 µM (≈ 1.03 µg/mL) | 0.23 µM (≈ 0.0762 µg/mL) | impact of 100× Fe–DFO or 100× Fe–LDFC on potency (in words) (E. coli K12 [3]; E. coli, challenge MIC assay): no impact
CC(=O)N(O)CCCCCNC(=O)CCC(=O)N(O)CCCCCNC(=O)CCC(=O)N(O)CCCCCN [desferrioxamine (DFO), desferrioxamine] |  |  |  |  |  |  | log Ka of the gallium complex [4]: 28.65
albomycin [Fe-D3 (albomycin)] | completely muted |  |  |  |  |  | MIC90 S. aureus RN4220 (S. aureus RN4220; wild-type S. aureus RN4220, iron-limiting conditions, 37 °C, 18 h): 0.94 µM; MIC90 P. aeruginosa PA01 (P. aeruginosa PA01; wild-type P. aeruginosa PA01, iron-limiting conditions, 37 °C, 18 h): >30 µM; MIC90 K. pneumoniae CRE-11 (K. pneumoniae CRE-11; carbapenem resistant K. pneumoniae CRE-11, iron-limiting conditions, 37 °C, 18 h): 0.00023 μM; growth inhibitory activity in K. pneumoniae (in words) (K. pneumoniae CRE-11; carbapenem resistant K. pneumoniae, iron-limiting conditions): exceptional potency
